In ChEMBL document CHEMBL4622841, “Structural modifications of indolinones bearing a pyrrole moiety and discovery of a multi-kinase inhibitor with potent antitumor activity” (Bioorg Med Chem, 2020):
Activity calls are given as the source filed them. The rule behind the calls is not given here.

Assays:
[1] = system: HT-29; test: Inhibition of receptor tyrosine kinase in human HT-29 cells assessed as reduction in ERK phosphorylation at Thr202/Tyr204 residues at 3 uM after 24 hrs by Western blotting analysis; assay type: cell-based
Procedure, shortened: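 Cells cultured overnight, then treated with compound at different concentrations for 24 h. About 1×10⁶ cells harvested and immunoblotted for p-AKT (Ser473), AKT, p-ERK (Thr202/Tyr204), ERK, with GAPDH as loading control. Detection by chemiluminescence and gel imaging. Blots shown are representative of several experiments.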

[2] = biological target: T1, Serine/threonine-protein kinase B-raf (Homo sapiens, UniProt P15056); test: Inhibition of B-Raf (unknown origin) at 1 uM using FAM-labeled peptide and ATP as substrate preincubated for 10 mins followed by substrate addition measured after 1 hr by mobility shift assay
[3] = system: HT-29; test: Induction of apoptosis in human HT-29 cells assessed as late apoptotic cells at 1 uM incubated for 72 hrs by Annexin-V-FITC/propidium iodide staining-based flow cytometric analysis (reference value: 6.12%); assay type: functional
[4] = system: HUVEC; test: Induction of apoptosis in human HUVEC cells assessed as early apoptotic cells at 0.3 uM incubated for 48 hrs by Annexin-V-FITC/propidium iodide staining-based flow cytometric analysis (reference value: 3.63%); assay type: functional
[5] = Inhibition of N-terminal GST-tagged human recombinant PDGFRalpha D842I mutant expressed in baculovirus-infected Sf9 cells using FAM-labeled peptide and ATP as substrate preincubated for 10 mins followed by substrate addition measured after 1 hr by mobility shift assay
[6] = system: MKN-74; test: Induction of apoptosis in human MKN74 cells assessed as early apoptotic cells at 3 uM incubated for 72 hrs by Annexin-V-FITC/propidium iodide staining-based flow cytometric analysis (reference value: 1.98%); assay type: functional
[7] = biological target: Vascular endothelial growth factor receptor 2 (Homo sapiens, UniProt P35968); test: Inhibition of N-terminal GST fused human VEGFR2 cytoplasmic domain (790 to 1356 (end) residues) expressed in baculovirus expression system using FAM-labeled peptide and ATP as substrate preincubated for 10 mins followed by substrate addition measured after 1 hr by mobility shift assay
[8] = system: HepG2; test: Induction of apoptosis in human HepG2 cells assessed as late apoptotic cells at 3 uM incubated for 72 hrs by Annexin-V-FITC/propidium iodide staining-based flow cytometric analysis (reference value: 2.89%); assay type: functional
[9] = biological target: T1, Serine/threonine-protein kinase B-raf; test: Inhibition of B-Raf (unknown origin) using FAM-labeled peptide and ATP as substrate preincubated for 10 mins followed by substrate addition measured after 1 hr by mobility shift assay
[10] = system: HT-29; test: Induction of apoptosis in human HT-29 cells assessed as late apoptotic cells at 0.3 uM incubated for 72 hrs by Annexin-V-FITC/propidium iodide staining-based flow cytometric analysis (reference value: 6.12%); assay type: functional
[11] = system: MKN-74; test: Induction of apoptosis in human MKN74 cells assessed as early apoptotic cells at 1 uM incubated for 72 hrs by Annexin-V-FITC/propidium iodide staining-based flow cytometric analysis (reference value: 1.98%); assay type: functional
[12] = system: HepG2; test: Induction of apoptosis in human HepG2 cells assessed as early apoptotic cells at 1 uM incubated for 72 hrs by Annexin-V-FITC/propidium iodide staining-based flow cytometric analysis (reference value: 1.08%); assay type: functional

T1 sequence (P15056 whole entry): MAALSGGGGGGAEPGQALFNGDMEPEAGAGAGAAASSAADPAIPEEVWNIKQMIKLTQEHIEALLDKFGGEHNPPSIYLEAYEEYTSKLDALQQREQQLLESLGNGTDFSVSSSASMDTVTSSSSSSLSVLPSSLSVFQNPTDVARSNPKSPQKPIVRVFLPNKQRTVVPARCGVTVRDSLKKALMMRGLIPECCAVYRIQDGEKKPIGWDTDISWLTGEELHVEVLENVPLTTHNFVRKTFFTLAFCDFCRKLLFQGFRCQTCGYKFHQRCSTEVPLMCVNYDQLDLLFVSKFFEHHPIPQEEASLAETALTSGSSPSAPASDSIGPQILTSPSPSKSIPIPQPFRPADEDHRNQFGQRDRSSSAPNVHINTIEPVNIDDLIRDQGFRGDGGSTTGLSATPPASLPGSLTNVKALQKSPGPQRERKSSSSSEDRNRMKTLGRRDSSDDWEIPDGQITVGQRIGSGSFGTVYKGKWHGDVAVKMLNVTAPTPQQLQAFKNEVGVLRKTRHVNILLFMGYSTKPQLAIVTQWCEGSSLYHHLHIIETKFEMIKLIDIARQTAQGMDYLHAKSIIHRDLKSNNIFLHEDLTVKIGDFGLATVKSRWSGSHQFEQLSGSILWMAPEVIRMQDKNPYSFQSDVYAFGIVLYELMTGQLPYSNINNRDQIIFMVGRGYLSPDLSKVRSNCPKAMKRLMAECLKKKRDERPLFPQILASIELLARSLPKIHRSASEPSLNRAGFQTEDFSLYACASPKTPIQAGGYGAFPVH
Vascular endothelial growth factor receptor 2, sequence (P35968 whole entry, the tested form may be a part): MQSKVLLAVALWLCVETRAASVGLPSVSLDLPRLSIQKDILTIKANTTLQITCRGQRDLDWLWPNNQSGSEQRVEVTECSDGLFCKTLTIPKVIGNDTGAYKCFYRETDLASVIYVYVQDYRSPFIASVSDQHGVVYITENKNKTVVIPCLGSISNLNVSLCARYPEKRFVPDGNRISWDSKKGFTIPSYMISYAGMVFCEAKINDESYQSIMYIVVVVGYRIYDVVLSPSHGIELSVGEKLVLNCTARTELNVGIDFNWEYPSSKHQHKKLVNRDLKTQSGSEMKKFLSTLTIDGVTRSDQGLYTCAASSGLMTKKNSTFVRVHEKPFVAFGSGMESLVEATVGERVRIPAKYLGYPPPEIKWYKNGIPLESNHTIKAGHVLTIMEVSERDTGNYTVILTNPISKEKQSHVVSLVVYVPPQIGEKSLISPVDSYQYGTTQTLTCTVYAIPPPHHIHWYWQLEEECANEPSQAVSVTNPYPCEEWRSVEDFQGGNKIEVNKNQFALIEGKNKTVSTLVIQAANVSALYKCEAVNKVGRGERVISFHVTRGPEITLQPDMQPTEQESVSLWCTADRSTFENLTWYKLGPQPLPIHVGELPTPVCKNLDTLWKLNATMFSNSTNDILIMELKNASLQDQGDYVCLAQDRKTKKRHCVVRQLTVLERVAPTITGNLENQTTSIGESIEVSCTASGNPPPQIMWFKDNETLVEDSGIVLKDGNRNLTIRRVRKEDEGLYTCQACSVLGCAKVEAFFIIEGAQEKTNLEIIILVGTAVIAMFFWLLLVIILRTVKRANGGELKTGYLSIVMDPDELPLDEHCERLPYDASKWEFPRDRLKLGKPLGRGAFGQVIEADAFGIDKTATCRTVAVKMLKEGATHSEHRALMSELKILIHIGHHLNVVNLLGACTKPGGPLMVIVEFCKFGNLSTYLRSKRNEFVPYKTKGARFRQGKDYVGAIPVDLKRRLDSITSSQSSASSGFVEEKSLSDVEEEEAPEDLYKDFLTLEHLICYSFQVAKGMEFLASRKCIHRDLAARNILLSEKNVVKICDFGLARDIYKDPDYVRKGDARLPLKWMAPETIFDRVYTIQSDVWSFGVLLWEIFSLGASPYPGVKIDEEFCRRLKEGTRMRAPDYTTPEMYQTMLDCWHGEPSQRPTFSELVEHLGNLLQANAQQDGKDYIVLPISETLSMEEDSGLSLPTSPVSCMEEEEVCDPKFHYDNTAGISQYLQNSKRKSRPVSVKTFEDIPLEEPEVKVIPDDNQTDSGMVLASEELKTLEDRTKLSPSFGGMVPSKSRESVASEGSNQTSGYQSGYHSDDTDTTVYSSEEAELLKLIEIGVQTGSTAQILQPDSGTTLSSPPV

COC(=O)c1ccc2c(c1)NC(=O)/C2=C(\Nc1ccc(-n2c(C)ccc2CN2CCN(C)CC2)cc1)c1ccccc1
inhibition [1]: Active | inhibition [2]: inactive | Activity [3]: 37.8% | Activity [4]: 2.36% | IC50 [5]: 7 nM | Activity [6]: 8.01% | IC50 [7]: 6.5 nM | Activity [8]: 64.56% | IC50 [9]: > 1000 nM | Activity [10]: 11.99% | Activity [11]: 5.73% | Activity [12]: 17.61%
